Measurements reported in ChEMBL document CHEMBL4513216, “Probing the Open Global Health Chemical Diversity Library for Multistage-Active Starting Points for Next-Generation Antimalarials” (ACS Infect Dis, 2020).

Experiment: Toxicity liver stage against HepG2, at 10uM
Format: cell-based
Parameters: test concentration 10 uM, cell line HepG2-A16-CD81EGFP
Conditions: human, HepG2-A16-CD81EGFP cells; read-out: INHIBITION
Outline: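 Uninfected HepG2-A16-CD81EGFP cells, 3 × 10^3 per well, 1536-well, plated on prespotted compound at 10 μM final, parasite-free screening media added to match infected plates; puromycin 10 μM positive, DMSO 0.5% negative; run in parallel with 48 h PbLuc assay at 37 °C, 5% CO2; viability by CellTiter-Glo luminescence, normalized to controls.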

Row | Structure (SMILES) | cytotoxicity at 10 µM [%]
1 | CCCc1ncc(C(=O)c2ccc(OC)cc2)n1C | 22.3
2 | COCC(=O)NC[C@H]1C[C@@H]2CCN1C[C@@H]2CN1CCc2ccccc21 | 3.29
3 | CC(=O)N1CCC(N2C[C@@H](F)[C@@H](OCc3nc4ncccc4[nH]3)C2)CC1 | 6.1
4 | O=C(NC[C@H]1OC[C@@H](NC2CCCCC2)[C@@H]1O)c1cccs1 | -2.36
5 | COc1ccc2[nH]c(C[C@@H]3C[C@@H](C(C)C)[C@H](CN(C)C)C=C3C)nc2c1 | -0.626
6 | COc1cccc(CN2CCCCCC2c2cccc(F)c2)c1O (configuration not stated) | 5.02
7 | COc1ccc2c(c1)C(=O)CC1(CCN(Cc3ccc(F)cc3)CC1)O2 | 16.6
8 | CCOC(=O)C1CCN(C(=O)c2cnn(-c3ccccc3F)c2N)CC1 | 4.47
9 | CC1(CO)COC(Cc2ccc(Cl)cc2)=N1 (configuration not stated) | 12.6
10 | CC1=Nc2c(c(=O)[nH]n2C2CCOCC2)C(c2cccc(O)c2)S1 (configuration not stated) | -6.81
11 | O=C(Cc1cccc(F)c1)N1C[C@H]2CN(Cc3cccnc3)C[C@H]2C1 | 0.0515
12 | CCN1C(=O)CCC12CCCN(CCc1ccccc1)C2 (configuration not stated) | -0.449
13 | CC(C)NC(=O)[C@H]1CCS(=O)(=O)[C@@H]2CN(c3ncccn3)C[C@H]12 | -123
14 | Cn1cc(C2CC(=O)NC23CCN(Cc2nccs2)CC3)cn1 (configuration not stated) | 1.06
15 | CC(=O)N1CCc2nc3sc(C(N)=O)c(N)c3c(C(F)(F)F)c2C1 | 6.28
16 | COc1ncccc1C(=O)Nc1nc2c(s1)CN(S(=O)(=O)C1CC1)CC2 | -9.04
17 | COc1ccccc1S(=O)(=O)N1CCC(Oc2cccnn2)CC1 | -7.33
18 | CCC(=O)N1CCC2(CC1)COc1ccccc1S(=O)(=O)N(C)C2 | -6.71
19 | Cc1noc(C2CCC3(CCN(C(=O)C4=CCCCC4)CC3)O2)n1 (configuration not stated) | -7.36
20 | COCCN1CCN(C(=O)C2CC=CC2)Cc2cccnc21 | -11.1
21 | c1cnc(N2C[C@H]3CCN(c4cccnc4)C[C@H]3C2)nc1 | -14.7
22 | O=C(NCC1CC1)C1CN(C(=O)c2cccnc2)CC12CCOCC2 (configuration not stated) | 3.25

Row | Structure (SMILES) | cytotoxicity at 10 µM [%]
23 | CCn1cc(NS(=O)(=O)c2ccc(Br)s2)c(C(=O)NCC(C)C)n1 | 6.86
24 | CCn1cc(Br)c(C(=O)NCc2cccnc2)n1 | -10.1
25 | O=C(c1ccc2c(c1)CCCC2)N1CCn2ncnc2C1 | -4.9
26 | Cc1nccn1[C@@H]1CC[C@@H](N(C)S(=O)(=O)c2ccccc2F)[C@H]1O | 1.17
27 | Cc1c[nH]c(C2CCCN2C(=O)CCc2c(C)n[nH]c2C)n1 (configuration not stated) | -1.4
28 | NC(=O)c1cc(CC2CCCN(Cc3cnccn3)CC2)ncn1 (configuration not stated) | -3.97
29 | CN1CCOC(c2cncc(CCC(N)=O)n2)C1 (configuration not stated) | -2.86
30 | O=C(Cc1cccc(O)c1)N1CCCC(O)(CN2CCCC2)CC1 (configuration not stated) | -4.68
31 | Cc1cc(O)nc(C2CCCN(CCO)C2)n1 (configuration not stated) | -14.6
32 | CC(C)(C)C(=O)Nc1cnn(-c2ccccc2S(C)(=O)=O)c1 | 3.65
33 | COc1ccccc1OCCNC(=O)NCc1nc(C)no1 | 6.67
34 | CCc1cnc(CN(C)C2CCN(c3sccc3C#N)C2=O)s1 (configuration not stated) | 8.32
35 | COc1cccc(OC)c1CC(=O)NC(C#N)c1ccsc1 (configuration not stated) | 14.9
36 | Cc1nc(N2CCN(C(=O)CC3CCCC3)CC2)c2cnn(C)c2n1 | 6.24
37 | CCOCCC1(CNC(=O)c2ccsc2)CCC1 | 7.92
38 | CC(Cn1cccn1)C(=O)N1CCCN(Cc2cscn2)CC1 (configuration not stated) | -13.2
39 | COc1ncccc1CNC(=O)N1CCC(CNC(C)=O)CC1 | 3.4
40 | Cc1nnc(CN2CCC(c3nc4cc(Cl)ccc4o3)CC2)n1C | -3.49
41 | Cc1c(C(=O)NCCCC(N)=O)sc2ccc(F)cc12 | 14.6
42 | OCC1(NCc2cnc(-c3cccs3)s2)CCOCC1 | -1.99
43 | CN(Cc1cnn(C)c1)C(=O)c1ccc(=O)n(Cc2ccccc2)n1 | -134
44 | CCOc1ncccc1C(=O)N1CCCC(n2nc(C)cc2C)C1 (configuration not stated) | -5.54

Row | Structure (SMILES) | cytotoxicity at 10 µM [%]
45 | NC(=O)N1CC(OCc2cccc3ccccc23)C1 | -0.396
46 | CCN(C)c1ccc(CNC(=O)c2ccc(NC(N)=O)cc2)cc1F | 7.52
47 | CCN1CCN(S(=O)(=O)c2c[nH]c(C(C)C)n2)c2ccccc21 | 4.65
48 | CC(C)(C(N)=O)S(=O)(=O)c1ccc(Br)cc1 | 4.4
49 | N#Cc1cccnc1NCc1cccnc1N1CCC(C(N)=O)CC1 | -0.179
50 | CN(CCOc1cccc(CN)c1)C1CCOCC1 | -1.35
51 | O=C(NCC(O)c1ccc(F)c(F)c1)c1cccnc1OCC(F)(F)F (configuration not stated) | -10.2
52 | O=C(CCc1nccs1)N1CCCC(N2CCNC2=O)C1 (configuration not stated) | -18.3
53 | CCN(Cc1cccnc1)CC1CCCO1 (configuration not stated) | -10.7
54 | CCOCC(=O)N1C[C@H]2CCC[C@@]2(COC)C1 | 0.419
55 | O=C(c1ccnnc1)N1CCc2onc(Cn3cccn3)c2C1 | 0.529
56 | Cc1ccc(CN2CCCn3c(nc(Cn4ccnc4)cc3=O)C2)s1 | 4.24
57 | c1ccc(-c2cc(CN3C[C@H]4CC[C@H]3C4)on2)cc1 | -5.33
58 | Cc1ncsc1CCN(C)C(=O)C(c1cccnc1)N1CCOCC1 (configuration not stated) | -6.02
59 | CN1C(=O)CC(C(=O)O)C12CCN(c1ccc3cccc(Cl)c3n1)CC2 (configuration not stated) | 2.1
60 | COCCN(C)CCN1CC2(CCN(C3CCSC3)CC2)OC1=O (configuration not stated) | -2.28
61 | Cc1cccc(C(C(=O)N2CCN(C(=O)c3ccc[nH]3)CC2)N(C)C)c1 (configuration not stated) | -7.55
62 | CC1(C)CNC(=O)c2nc(-c3nnc(-c4ccccc4)[nH]3)[nH]c2C1 | -5.79
63 | CCc1nc2c(c(N(C)Cc3nncn3CCOC)n1)CCNCC2 | -7.63
64 | Nc1cnc(-c2cccc3c2CCNC3)cn1 | -12
65 | CN(C)c1ncc(CN2CCCC(Nc3ccc4c(c3)OCCO4)C2)s1 (configuration not stated) | 8.12
66 | CN(C)C(=O)c1cn2cc(-c3ccccc3Cl)n(CC3CC3)c(=O)c2n1 | -1.43

Row | Structure (SMILES) | cytotoxicity at 10 µM [%]
67 | O=C(C1CCCC1)N1CC[C@]2(O)CCN(Cc3ncccn3)C[C@@H]2C1 | 9.04
68 | CCc1ncc(CNCc2cccnc2N(C)C)cn1 | -2.62
69 | COc1ccc2c(c1)CCN(Cc1cscn1)CC2 | 0.0869
70 | CCc1ncc(C(=O)NCCn2c(C)cc(C)nc2=O)cn1 | -1.75
71 | COc1cccc2c1OCC(C(=O)N1CCN(S(=O)(=O)N(C)C)CC1)C2 (configuration not stated) | 3.47
72 | COc1cc(Oc2ccc(C(N)=O)cn2)ccc1CN1CCCC1 | -0.398
73 | COc1ccccc1OCc1cc(C(=O)N2C[C@H](O)[C@@H](N(C)C)C2)n[nH]1 | 3.2
74 | O=C(O)[C@]12CCCN(Cc3ccncc3)[C@@H]1CCN(c1cnccn1)C2 | 20.4
75 | Cc1scc(C(=O)N2CCC3(CC(=O)NC3=O)C2)c1-c1ccccc1 (configuration not stated) | -17.5
76 | Cc1nc(-c2cccc(C(=O)O)c2)cc(C2CCN(C(C)C)C2)n1 (configuration not stated) | 5.32
77 | Cc1cnc(C(=O)N2CCCCC2c2[nH]ncc2S(C)(=O)=O)cn1 (configuration not stated) | 2.12
78 | Cc1nnc(NCc2cccnc2OCC(F)(F)F)c(C#N)c1C | -7.77
79 | Cc1nnc2n1CCN(Cc1csc(COc3ccccc3)n1)C2 | -14.3
80 | CCc1noc(C(C)N2CCN(CCN3CCCC3=O)CC2)n1 (configuration not stated) | -9.37
81 | Cc1cccc(NC2CCN(C(=O)Nc3ccc(F)cc3C)CC2)n1 | -11.7
82 | Cc1ccc(F)c(NC(=O)NCCCn2nc3ccccn3c2=O)c1 | -13.3
83 | Cn1nc2c(cc1=O)CN(Cc1coc(-c3ccc(F)cc3)n1)CC2 | -11.5
84 | Cc1nccn1C1CCCN(C(=O)c2cccc(OCC(N)=O)c2)C1 (configuration not stated) | -13
85 | CN(C)c1cc(CNC(=O)Nc2nccs2)ccn1 | 2.3
86 | Cc1nccc(CNc2cc(N3CCCC3CO)ncn2)n1 (configuration not stated) | -14
87 | CCN1CCC(NC(=O)CN2CCc3c(ncn3C3CC3)C2)CC1 | -4.8
88 | CNC(=O)c1ccc(C(=O)N2CCC(Nc3cccnn3)CC2)cn1 | -19.4

Row | Structure (SMILES) | cytotoxicity at 10 µM [%]
89 | CC(=O)Nc1nc(C(=O)N2CCCCC2Cn2cc(C)cn2)cs1 (configuration not stated) | -17.1
90 | CC1CN(C(=O)CN(Cc2ccccc2Cl)C2CCCC2)CCO1 (configuration not stated) | -5.65
91 | CC(=O)N(Cc1noc(C)n1)C1CCN(Cc2cnc(C)s2)C1 (configuration not stated) | -9.65
92 | CCc1nnsc1C(=O)N1CCCN(Cc2ccc(F)cc2)CC1 | -3.69
93 | CS(=O)(=O)NCC1CCCN(C(=O)COc2ccc(F)cc2)C1 (configuration not stated) | -6.38
94 | CCc1noc(C(C)N2CCN(Cc3ncc(C(C)(C)C)o3)CC2)n1 (configuration not stated) | -6.62
95 | CCNc1cc2c(nn1)CCN(C(=O)c1ccc(NC3CC3)nc1)C2 | -12.3
96 | CC(c1ccc(F)c(F)c1)N1CCN(Cc2nccn2C)CC1 (configuration not stated) | -2.76
97 | Cn1c(C2CC2)nc2c1CCN(CCS(=O)(=O)c1ccccc1)C2 | 3.73
98 | CCn1nc2c(cc1=O)CN(CC(=O)Nc1nc(C)c(C)s1)CC2 | -8.8
99 | CCCn1nc(C)c(-c2cncn2CCN(C)C2CCCC2)c1C | 4.16
100 | CC(C)CNC(=O)[C@H]1CCS(=O)(=O)[C@@H]2CN(Cc3ccc(F)cc3)C[C@H]12 | 1.26
101 | CN(C)S(=O)(=O)N1CC[C@]2(C[C@H](Oc3cccnc3)CO2)C1 | -0.465
102 | Cc1cccc(CN2CCC3(CCCN(C(=O)NC4CC4)C3)C2=O)n1 (configuration not stated) | 12.2
103 | Cc1ccoc1C(=O)N1C[C@@H]2[C@@H](C1)OCC(=O)N2Cc1cccnc1 | 9.38
104 | CO[C@H]1CCN(Cc2cnn(C)c2)[C@@H]2CN(Cc3cccnc3)C[C@H]12 | -4.17
105 | Cc1ccc(N2CCC3(CCN(C(=O)c4ccoc4)CC3)CC2)nn1 | -0.355
106 | Cc1ccc(CNS(=O)(=O)C=c2[nH]c(=O)n3cccc3c2=O)cc1 | 6.38
107 | CN(C)C(=O)CN1C[C@H]2CC[C@@H](C1)N(Cc1cc(F)ccc1F)C2 | -24
